These results are taken from ChEMBL document CHEMBL1153367, “Synthesis and evaluation of lysine derived sulfamides as histone deacetylase inhibitors” (Bioorg Med Chem Lett, 2009).

A word on the IC50: it is the concentration at which inhibition is half-maximal.

The target of assay [1] is T1, Protein deacetylase HDAC6 (Homo sapiens, UniProt Q9UBN7).
T1 sequence (Q9UBN7 whole entry): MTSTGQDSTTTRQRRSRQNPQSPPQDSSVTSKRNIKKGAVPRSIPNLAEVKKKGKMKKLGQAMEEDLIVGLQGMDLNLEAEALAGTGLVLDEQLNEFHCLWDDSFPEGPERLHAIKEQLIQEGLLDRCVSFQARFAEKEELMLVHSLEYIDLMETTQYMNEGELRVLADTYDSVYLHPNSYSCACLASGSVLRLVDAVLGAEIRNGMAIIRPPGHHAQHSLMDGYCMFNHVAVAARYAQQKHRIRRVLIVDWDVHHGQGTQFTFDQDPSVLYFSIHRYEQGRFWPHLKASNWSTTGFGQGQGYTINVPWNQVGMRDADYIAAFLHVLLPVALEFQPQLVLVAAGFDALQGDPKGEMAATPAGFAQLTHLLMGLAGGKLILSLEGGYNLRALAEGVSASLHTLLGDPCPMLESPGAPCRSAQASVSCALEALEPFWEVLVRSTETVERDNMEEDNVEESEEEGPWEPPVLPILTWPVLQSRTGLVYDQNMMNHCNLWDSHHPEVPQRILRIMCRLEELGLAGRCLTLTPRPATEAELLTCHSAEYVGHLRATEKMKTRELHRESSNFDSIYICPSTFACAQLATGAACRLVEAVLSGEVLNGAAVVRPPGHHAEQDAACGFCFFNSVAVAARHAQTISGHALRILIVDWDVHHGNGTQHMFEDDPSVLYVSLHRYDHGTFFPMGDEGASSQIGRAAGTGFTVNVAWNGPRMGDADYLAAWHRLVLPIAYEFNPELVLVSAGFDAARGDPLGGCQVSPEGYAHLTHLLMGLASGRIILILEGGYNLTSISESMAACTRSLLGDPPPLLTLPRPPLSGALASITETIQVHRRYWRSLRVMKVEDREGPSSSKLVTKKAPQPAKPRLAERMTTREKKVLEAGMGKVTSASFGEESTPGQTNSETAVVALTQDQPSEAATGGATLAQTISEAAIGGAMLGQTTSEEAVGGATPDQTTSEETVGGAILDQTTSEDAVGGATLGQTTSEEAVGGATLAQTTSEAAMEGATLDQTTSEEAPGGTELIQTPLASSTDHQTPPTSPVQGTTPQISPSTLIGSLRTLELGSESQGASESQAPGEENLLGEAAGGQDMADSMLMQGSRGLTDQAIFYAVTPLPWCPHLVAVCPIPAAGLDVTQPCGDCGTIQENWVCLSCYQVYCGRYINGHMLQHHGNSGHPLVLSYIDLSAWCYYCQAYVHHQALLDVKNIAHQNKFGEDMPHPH
The assay can be described thus: Inhibition of human recombinant His-tagged HDAC6 expressed in baculovirus. Put shortly:
(§1)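 Enzyme preincubated with inhibitor 10 min at ambient temperature in 25 mM Hepes pH 8.0, 137 mM NaCl, 1 mM MgCl₂, 2.7 mM KCl. Coumarin-labeled acetyl-lysine substrate then added, incubated at 37 °C. Quenched with trypsin (1 mg/mL final) and TSA (1 μM final). Fluorescence read; IC50 from dose–response curves. Values are means of at least two experiments.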

The target of a further assay is Histone deacetylase 1 (Homo sapiens, UniProt Q13547). Put plainly: Inhibition of human recombinant FLAG-tagged HDAC1 expressed in baculovirus. Summed up: as §1
A further assay has as its target Histone deacetylase. Put plainly: Inhibition of HDAC in HEK293T cells by whole cell assay. To be noted: hek-293t. Format: cell-based, Homo sapiens. Summed up: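 Cultured 293T cells exposed to inhibitors for 16 h, then given the membrane-permeable substrate Boc-Ac-Lys-AMC for 90 min at 37 °C. Quenched with trypsin (1 mg/mL final) and TSA, then lysed in 1% NP-40. Fluorescence read at Ex 360/Em 470 nm; IC50 reported. Values are means of at least two experiments.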

Some results are limits rather than exact numbers.

Sequence of Histone deacetylase 1 (Q13547 whole entry): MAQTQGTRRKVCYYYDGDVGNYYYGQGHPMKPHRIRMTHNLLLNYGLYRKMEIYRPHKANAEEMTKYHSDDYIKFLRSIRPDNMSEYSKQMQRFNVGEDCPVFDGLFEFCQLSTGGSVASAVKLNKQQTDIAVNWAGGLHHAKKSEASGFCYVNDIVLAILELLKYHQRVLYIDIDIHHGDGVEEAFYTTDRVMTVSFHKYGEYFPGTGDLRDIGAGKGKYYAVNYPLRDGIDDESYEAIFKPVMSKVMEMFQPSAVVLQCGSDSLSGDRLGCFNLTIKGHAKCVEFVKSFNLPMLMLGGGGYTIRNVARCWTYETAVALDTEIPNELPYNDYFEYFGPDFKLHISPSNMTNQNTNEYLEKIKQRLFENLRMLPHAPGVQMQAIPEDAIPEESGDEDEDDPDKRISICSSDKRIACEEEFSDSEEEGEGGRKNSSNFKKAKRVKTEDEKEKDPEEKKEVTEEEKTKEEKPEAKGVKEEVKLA

Take `COc1ccc(-c2nc([C@H](CCCCNS(N)(=O)=O)NC(=O)OCc3ccccc3)cs2)cc1`: the half-inhibitory concentration (IC50) in assay [1] is 480 nM; on Histone deacetylase 1 it was 500 nM.
On to `COc1ccc2[nH]c(C)c(CC(=O)N[C@@H](CCCCNS(N)(=O)=O)C(=O)Nc3nc(-c4ccccc4)cs3)c2c1`, for which the IC50 was determined as 1200 nM in assay [1], 590 nM against Histone deacetylase and 64 nM at Histone deacetylase 1.
Taken in the same sequence, the figures for `NS(=O)(=O)NCCCC[C@H](NC(=O)Nc1ccccc1)C(=O)Nc1nc(-c2ccccc2)cs1` were 560 nM, more than 50000 nM and 2300 nM.
Regarding `CC(C)(C)c1csc(NC(=O)[C@H](CCCCNS(N)(=O)=O)NC(=O)OCc2ccccc2)n1`, the half-inhibitory concentration (IC50) came to 840 nM in assay [1], 9100 nM on Histone deacetylase and 3600 nM at Histone deacetylase 1.
For `CCOC(=O)c1csc(NC(=O)[C@H](CCCCNS(N)(=O)=O)NC(=O)OCc2ccccc2)n1`, the IC50 in assay [1] is 580 nM; on Histone deacetylase, more than 50000 nM; on Histone deacetylase 1, more than 10000 nM.
The matching figures for `CCOC(=O)N[C@@H](CCCCNS(N)(=O)=O)C(=O)Nc1nc(-c2ccccc2)cs1`: 200 nM, 17000 nM and 2500 nM.
Taken in the same sequence, the figures for `NS(=O)(=O)NCCCC[C@H](NC(=O)OCc1ccccc1)c1nnc(-c2ccccc2)o1` were 1800 nM, 9900 nM and 3200 nM.
Turning to `NS(=O)(=O)NCCCC[C@H](NC(=O)OCc1ccccc1)c1nc(-c2ccccc2)cs1`, the IC50 was 1200 nM in assay [1], 12000 nM against Histone deacetylase and 4900 nM at Histone deacetylase 1.
The matching figures for `NS(=O)(=O)NCCCC[C@H](NC(=O)OCc1cccc(Cl)c1)C(=O)Nc1nc(-c2ccccc2)cs1`: 280 nM, 3600 nM and 350 nM.
Turning to `Cn1nc([C@H](CCCCNS(N)(=O)=O)NC(=O)OCc2ccccc2)nc1-c1ccccc1`, the values for the half-inhibitory concentration (IC50) (in assay [1]; at Histone deacetylase; at Histone deacetylase 1) were 2000 nM, more than 50000 nM and 4300 nM, respectively.
On to `NS(=O)(=O)NCCCC[C@H](NC(=O)OCc1ccccc1)c1nc2ccccc2[nH]1`, for which the IC50 in assay [1] is 100 nM; against Histone deacetylase, 9500 nM; at Histone deacetylase 1 it was 2900 nM.
The matching figures for `NS(=O)(=O)NCCCC[C@H](NC(=O)OCc1ccccc1)C(=O)Nc1nccs1`: 4100 nM, more than 50000 nM and more than 10000 nM.
Take `NS(=O)(=O)NCCCC[C@H](NC(=O)OCc1ccccc1)C(=O)Nc1nc(-c2ccccc2)c(-c2ccccc2)s1`: the IC50 in assay [1] was determined as 450 nM; on Histone deacetylase, 7200 nM; on Histone deacetylase 1, 850 nM.
The matching figures for `NS(=O)(=O)NCCCC[C@H](NC(=O)OCc1cccnc1)C(=O)Nc1nc(-c2ccccc2)cs1`: 600 nM, 18000 nM and 1500 nM.
For `NS(=O)(=O)NCCCC[C@H](NC(=O)NCc1ccc(F)cc1)C(=O)Nc1nc(-c2ccccc2)cs1`, the figures for the IC50 (in assay [1]; on Histone deacetylase; on Histone deacetylase 1) were 370 nM, 29000 nM and 350 nM, respectively.
The matching figures for `CC(C)c1ccc(-c2csc(NC(=O)[C@H](CCCCNS(N)(=O)=O)NC(=O)OCc3ccccc3)n2)cc1`: 1400 nM, 3200 nM and 520 nM.
The matching figures for `NS(=O)(=O)NCCCC[C@H](NC(=O)OCc1ccccc1)c1c[nH]c(-c2ccccc2)n1`: 410 nM, 2200 nM and 290 nM.
Taken in the same sequence, the figures for `NS(=O)(=O)NCCCC[C@H](NC(=O)OCc1ccc(Cl)cc1)C(=O)Nc1nc(-c2ccccc2)cs1` were 530 nM, 6800 nM and 570 nM.
Take `NS(=O)(=O)NCCCC[C@H](NC(=O)OCc1ccccc1)C(=O)Nc1nc2ccccc2s1`: the values for the IC50 (in assay [1]; on Histone deacetylase; on Histone deacetylase 1) were 190 nM, 19000 nM and 4500 nM, respectively.
